Assays:
[1] = tested on: human multiple myeloma cell lines (KMS‐12‐BM, LP‐1, NCI‐H929); experiment: Anti-proliferative activity; format: cell-based; settings: 72 h
[2] = molecular target: fms‐like tyrosine kinase‐1 (Homo sapiens, UniProt P17948); experiment: Kinase inhibition profiling at 100 nmol/L; format: biochemical; settings: read-out: Inhibition at 100 nmol/L
[3] = tested on: patients with advanced solid tumors; experiment: Phase I first-in-human study: pharmacodynamics; format: in vivo
Summary of the method: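 Open-label 3+3 dose-escalation/de-escalation study. After a 1-week observation period, the test compound was given orally once daily, continuously, after an overnight fast. On pharmacodynamic sampling days, fasting continued until 2 h post-dose. Plasma glucose and insulin were sampled between days 1 and 29, at pre-dose and at 1, 2 and 24 h post-dose. Only the fasting time points were evaluable.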

[4] = preliminary in vitro and in vivo studies; ref Kyowa Hakko Kirin Co., Tokyo, unpublished data; cited from earlier work
[5] = tested on: non‐human primate, rodent; settings: ref Kyowa Hakko Kirin Co., Tokyo, unpublished data; cited from earlier work
[6] = molecular target: kinase insert domain receptor (Homo sapiens, UniProt P35968); experiment: Kinase inhibition profiling at 100 nmol/L; format: biochemical; settings: read-out: Inhibition at 100 nmol/L
[7] = tested on: patients with advanced solid tumors; experiment: Phase I first-in-human study: safety, tolerability, DLT, MTD; format: in vivo
Summary of the method: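 Open-label 3+3 dose-escalation/de-escalation; oral once-daily dosing under overnight fasting for 28 days, 1-week observation, then continuous; AEs graded by CTCAE v3.0 with attribution; DLTs included grade 3 fasting hyperglycemia, grade 3 non-fasting hyperglycemia >4 h, grade 4 hyperglycemia, grade ≥2 cardiac toxicity, other grade ≥3 non-hematologic events, grade 4 neutropenia >7 days, grade 4 thrombocytopenia.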

[8] = patients, 37.5 and 50 mg, 1 and 2 h post‐dose

kinase insert domain receptor, sequence (P35968 20-1356): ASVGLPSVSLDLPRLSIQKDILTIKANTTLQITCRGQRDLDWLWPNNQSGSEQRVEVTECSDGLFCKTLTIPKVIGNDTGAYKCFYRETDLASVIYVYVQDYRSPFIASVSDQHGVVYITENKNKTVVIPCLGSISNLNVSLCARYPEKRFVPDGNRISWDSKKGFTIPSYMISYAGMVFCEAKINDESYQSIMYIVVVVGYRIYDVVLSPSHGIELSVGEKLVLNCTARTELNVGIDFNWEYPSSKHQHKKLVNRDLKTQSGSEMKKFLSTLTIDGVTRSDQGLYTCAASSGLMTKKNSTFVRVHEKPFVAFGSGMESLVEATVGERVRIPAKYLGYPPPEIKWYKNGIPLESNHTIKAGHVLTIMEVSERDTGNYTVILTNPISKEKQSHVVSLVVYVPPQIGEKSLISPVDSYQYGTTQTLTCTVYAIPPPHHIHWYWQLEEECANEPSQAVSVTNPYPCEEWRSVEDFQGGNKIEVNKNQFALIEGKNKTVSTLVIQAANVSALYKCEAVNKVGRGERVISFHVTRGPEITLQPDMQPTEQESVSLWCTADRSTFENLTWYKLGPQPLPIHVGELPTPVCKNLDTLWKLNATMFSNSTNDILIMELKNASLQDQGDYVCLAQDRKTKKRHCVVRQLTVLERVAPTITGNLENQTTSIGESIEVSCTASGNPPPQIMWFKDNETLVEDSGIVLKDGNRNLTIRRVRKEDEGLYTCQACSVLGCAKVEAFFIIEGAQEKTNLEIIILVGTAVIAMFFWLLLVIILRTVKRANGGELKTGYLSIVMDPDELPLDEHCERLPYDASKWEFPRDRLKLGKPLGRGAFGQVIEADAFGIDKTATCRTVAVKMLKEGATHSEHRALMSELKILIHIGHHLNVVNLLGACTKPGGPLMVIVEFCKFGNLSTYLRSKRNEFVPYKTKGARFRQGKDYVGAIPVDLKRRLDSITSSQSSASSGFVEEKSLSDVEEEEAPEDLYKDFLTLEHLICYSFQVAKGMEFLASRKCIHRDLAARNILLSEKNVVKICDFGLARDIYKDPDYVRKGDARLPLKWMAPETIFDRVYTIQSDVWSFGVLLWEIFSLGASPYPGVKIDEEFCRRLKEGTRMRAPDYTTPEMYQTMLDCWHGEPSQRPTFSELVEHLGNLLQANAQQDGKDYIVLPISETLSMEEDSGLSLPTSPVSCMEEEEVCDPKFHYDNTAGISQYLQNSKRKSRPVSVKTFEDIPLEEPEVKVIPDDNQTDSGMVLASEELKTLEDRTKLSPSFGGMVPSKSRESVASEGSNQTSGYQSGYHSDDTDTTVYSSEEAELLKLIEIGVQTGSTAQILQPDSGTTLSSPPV
fms‐like tyrosine kinase‐1, sequence (P17948 27-1338): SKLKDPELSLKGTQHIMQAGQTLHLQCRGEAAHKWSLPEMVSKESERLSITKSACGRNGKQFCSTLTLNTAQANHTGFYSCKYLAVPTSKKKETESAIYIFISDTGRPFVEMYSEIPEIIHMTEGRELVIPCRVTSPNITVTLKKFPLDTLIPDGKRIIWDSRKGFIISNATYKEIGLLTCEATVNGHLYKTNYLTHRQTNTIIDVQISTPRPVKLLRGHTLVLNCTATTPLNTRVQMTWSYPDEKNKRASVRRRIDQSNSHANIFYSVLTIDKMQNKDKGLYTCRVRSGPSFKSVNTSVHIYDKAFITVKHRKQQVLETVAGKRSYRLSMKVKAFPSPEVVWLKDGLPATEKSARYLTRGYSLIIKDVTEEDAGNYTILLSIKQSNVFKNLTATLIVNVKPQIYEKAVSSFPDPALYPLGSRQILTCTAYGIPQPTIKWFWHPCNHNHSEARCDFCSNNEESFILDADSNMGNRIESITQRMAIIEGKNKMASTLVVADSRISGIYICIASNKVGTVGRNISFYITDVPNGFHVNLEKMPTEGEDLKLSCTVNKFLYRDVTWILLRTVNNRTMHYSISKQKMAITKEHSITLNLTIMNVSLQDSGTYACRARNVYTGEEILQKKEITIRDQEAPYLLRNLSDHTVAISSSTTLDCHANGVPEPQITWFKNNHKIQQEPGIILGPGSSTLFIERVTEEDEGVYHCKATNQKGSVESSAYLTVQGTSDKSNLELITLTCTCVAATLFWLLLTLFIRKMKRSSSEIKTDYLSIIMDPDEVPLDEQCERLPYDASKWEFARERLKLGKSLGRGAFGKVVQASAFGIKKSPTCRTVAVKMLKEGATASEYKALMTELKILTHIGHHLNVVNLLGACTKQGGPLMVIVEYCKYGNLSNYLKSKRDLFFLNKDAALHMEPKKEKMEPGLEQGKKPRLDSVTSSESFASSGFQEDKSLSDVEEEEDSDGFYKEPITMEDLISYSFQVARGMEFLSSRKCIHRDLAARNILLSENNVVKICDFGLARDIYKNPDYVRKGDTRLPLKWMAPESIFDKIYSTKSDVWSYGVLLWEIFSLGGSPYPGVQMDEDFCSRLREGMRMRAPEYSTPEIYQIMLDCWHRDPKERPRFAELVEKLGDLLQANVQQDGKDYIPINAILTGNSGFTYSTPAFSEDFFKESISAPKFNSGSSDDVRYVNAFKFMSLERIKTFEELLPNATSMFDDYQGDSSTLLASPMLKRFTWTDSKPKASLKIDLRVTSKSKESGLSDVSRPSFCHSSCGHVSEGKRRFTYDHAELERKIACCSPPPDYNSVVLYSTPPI

For `Cc1ccsc1C(=O)Nc1cc(CN2CCN(C(=O)CO)CC2)ccc1/C=C/c1n[nH]c2ccccc12` [KW‐2450], the GI50 [1] was 11 to 19 nM, the inhibition at 0.1 µM [2] was over 90% and the “Patients with insulin values above the upper limit of quantitation (300 μU/mL)” value ([3]; 37.5‐mg cohort) was “five”. The “Patients with insulin values above the upper limit of quantitation (300 μU/mL)” value ([3]; 50‐mg cohort) was “three”, the Fasting glucose [3, 8] was “Elevations in fasting glucose” and the Fasting insulin [3, 8] was “Elevations”. The “Antitumor effect in combination with lapatinib and letrozole” value [4] was “synergistic antitumor effects”, the “Hyperglycemia at pharmacologically active (lower) doses” value [5] was “hyperglycemia induced” and the inhibition at 0.1 µM [6] was over 90%. The “Anorexia, treatment‐related, Grade 1–2” value ([7]; 37.5 mg/day (n = 7)) was 2 (28.6) No. of patients (%), the “Anorexia, treatment‐related, Grade 3” value ([7]; 37.5 mg/day (n = 7)) was 0 (0.0) No. of patients (%) and the “Constipation, treatment‐related, Grade 1–2” value ([7]; 37.5 mg/day (n = 7)) was 1 (14.3) No. of patients (%). The “Constipation, treatment‐related, Grade 3” value ([7]; 37.5 mg/day (n = 7)) was 0 (0.0) No. of patients (%), the “Decreased appetite, treatment‐related, Grade 1–2” value ([7]; 37.5 mg/day (n = 7)) was 0 (0.0) No. of patients (%) and the “Decreased appetite, treatment‐related, Grade 3” value ([7]; 37.5 mg/day (n = 7)) was 0 (0.0) No. of patients (%). The “Diarrhea, treatment‐related, Grade 1–2” value ([7]; 37.5 mg/day (n = 7)) was 0 (0.0) No. of patients (%), the “Diarrhea, treatment‐related, Grade 3” value ([7]; 37.5 mg/day (n = 7)) was 0 (0.0) No. of patients (%) and the “Dizziness, treatment‐related, Grade 1–2” value ([7]; 37.5 mg/day (n = 7)) was 1 (14.3) No. of patients (%). The “Dizziness, treatment‐related, Grade 3” value ([7]; 37.5 mg/day (n = 7)) was 0 (0.0) No. of patients (%), the “Fatigue, treatment‐related, Grade 1–2” value ([7]; 37.5 mg/day (n = 7)) was 4 (57.1) No. of patients (%) and the “Fatigue, treatment‐related, Grade 3” value ([7]; 37.5 mg/day (n = 7)) was 0 (0.0) No. of patients (%). For the same compound, the “Hyperglycemia, treatment‐related, Grade 1–2” value ([7]; 37.5 mg/day (n = 7)) was 1 (14.3) No. of patients (%), the “Hyperglycemia, treatment‐related, Grade 3” value ([7]; 37.5 mg/day (n = 7)) was 0 (0.0) No. of patients (%) and the “Mucosal inflammation, treatment‐related, Grade 1–2” value ([7]; 37.5 mg/day (n = 7)) was 1 (14.3) No. of patients (%). The “Mucosal inflammation, treatment‐related, Grade 3” value ([7]; 37.5 mg/day (n = 7)) was 0 (0.0) No. of patients (%), the “Nausea, treatment‐related, Grade 1–2” value ([7]; 37.5 mg/day (n = 7)) was 2 (28.6) No. of patients (%) and the “Nausea, treatment‐related, Grade 3” value ([7]; 37.5 mg/day (n = 7)) was 0 (0.0) No. of patients (%). The “Pain, treatment‐related, Grade 1–2” value ([7]; 37.5 mg/day (n = 7)) was 0 (0.0) No. of patients (%), the “Pain, treatment‐related, Grade 3” value ([7]; 37.5 mg/day (n = 7)) was 0 (0.0) No. of patients (%) and the “Rash, treatment‐related, Grade 1–2” value ([7]; 37.5 mg/day (n = 7)) was 1 (14.3) No. of patients (%). The “Rash, treatment‐related, Grade 3” value ([7]; 37.5 mg/day (n = 7)) was 1 (14.3) No. of patients (%), the “Vomiting, treatment‐related, Grade 1–2” value ([7]; 37.5 mg/day (n = 7)) was 1 (14.3) No. of patients (%) and the “Vomiting, treatment‐related, Grade 3” value ([7]; 37.5 mg/day (n = 7)) was 0 (0.0) No. of patients (%). The “Patients with dose‐limiting toxicity” value ([7]; 37.5 mg/day, one of seven patients, grade 3 rash) was 14.3%, the “Anorexia, treatment‐related, Grade 1–2” value ([7]; 50 mg/day (n = 6)) was 0 (0.0) No. of patients (%) and the “Anorexia, treatment‐related, Grade 3” value ([7]; 50 mg/day (n = 6)) was 0 (0.0) No. of patients (%). For the same compound, the “Constipation, treatment‐related, Grade 1–2” value ([7]; 50 mg/day (n = 6)) was 1 (16.7) No. of patients (%), the “Constipation, treatment‐related, Grade 3” value ([7]; 50 mg/day (n = 6)) was 0 (0.0) No. of patients (%) and the “Decreased appetite, treatment‐related, Grade 1–2” value ([7]; 50 mg/day (n = 6)) was 3 (50.0) No. of patients (%). The “Decreased appetite, treatment‐related, Grade 3” value ([7]; 50 mg/day (n = 6)) was 0 (0.0) No. of patients (%), the “Diarrhea, treatment‐related, Grade 1–2” value ([7]; 50 mg/day (n = 6)) was 2 (33.3) No. of patients (%) and the “Diarrhea, treatment‐related, Grade 3” value ([7]; 50 mg/day (n = 6)) was 0 (0.0) No. of patients (%). For the same compound, the “Dizziness, treatment‐related, Grade 1–2” value ([7]; 50 mg/day (n = 6)) was 2 (33.3) No. of patients (%), the “Dizziness, treatment‐related, Grade 3” value ([7]; 50 mg/day (n = 6)) was 0 (0.0) No. of patients (%) and the “Fatigue, treatment‐related, Grade 1–2” value ([7]; 50 mg/day (n = 6)) was 4 (66.7) No. of patients (%). The “Fatigue, treatment‐related, Grade 3” value ([7]; 50 mg/day (n = 6)) was 0 (0.0) No. of patients (%), the “Hyperglycemia, treatment‐related, Grade 1–2” value ([7]; 50 mg/day (n = 6)) was 2 (33.3) No. of patients (%) and the “Hyperglycemia, treatment‐related, Grade 3” value ([7]; 50 mg/day (n = 6)) was 2 (33.3) No. of patients (%). The “Mucosal inflammation, treatment‐related, Grade 1–2” value ([7]; 50 mg/day (n = 6)) was 1 (16.7) No. of patients (%), the “Mucosal inflammation, treatment‐related, Grade 3” value ([7]; 50 mg/day (n = 6)) was 0 (0.0) No. of patients (%) and the “Nausea, treatment‐related, Grade 1–2” value ([7]; 50 mg/day (n = 6)) was 4 (66.7) No. of patients (%).

From publication PMC4832855 (Cancer Science, 2016)
